This is a sample that favours compounds with a hit; in the whole collection about 2.2% have one here.
miR122 inh: miR-122 Renilla sensor signal increase in Huh7, primary screen, miR-122 inhibitor project, cell-based, single point, plate reader | Huh7 miR-122 Renilla luciferase sensor, 48 h; neutral wells = 0, positive control = 100 | activation (reporter increase), % at 12.5 µM | 340,000 tested, 0.3% active | AID 602342, 2012;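 active = mean replicate activation score at least 90 and every replicate individually at or above 90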;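 note: higher luciferase means less miR-122 activity so hits act as miR-122 inhibitors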
NR2E3 ag-1: inhibitors of NR2E3-RetCOR corepressor binding, primary screen, NR2E3 agonist project, biochemical, TR-FRET, GST-NR2E3, biotin-RetCOR; Photoreceptor-specific nuclear receptor (Homo sapiens), Q9Y5X4; 1536-well; inhibition of corepressor binding, % at 4.78 µM; 320,000 tested, 0.12% active; AID 2300, 2010;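 active = percent inhibition above the cutoff of mean plus 3 SD of all tested compounds, set per screening campaign, cut at about 20% in these data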;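 note: 0% = DMSO wells and 100% = biotin wells as full block of FRET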
Target sequence (Q9Y5X4 whole entry, looked up): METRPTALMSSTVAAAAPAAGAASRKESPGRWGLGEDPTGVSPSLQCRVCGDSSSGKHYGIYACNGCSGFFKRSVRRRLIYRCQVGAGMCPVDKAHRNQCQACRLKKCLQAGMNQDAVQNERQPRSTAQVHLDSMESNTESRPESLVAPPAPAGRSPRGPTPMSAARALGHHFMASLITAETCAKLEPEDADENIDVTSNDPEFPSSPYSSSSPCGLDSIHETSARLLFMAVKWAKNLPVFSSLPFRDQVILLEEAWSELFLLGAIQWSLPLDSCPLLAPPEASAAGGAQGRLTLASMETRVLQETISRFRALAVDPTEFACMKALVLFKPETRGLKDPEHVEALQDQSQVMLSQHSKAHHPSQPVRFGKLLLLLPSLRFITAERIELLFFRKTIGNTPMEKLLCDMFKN
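System: GST-tagged NR2E3 plus biotinylated RetCOR corepressor; Amount: 1.35 nM GST-tagged NR2E3 final; Dosing: single nominal compound dose of 4.8 µM; Schedule: 5 h incubation at 4 °C; Technique: TR-FRET with europium anti-GST and streptavidin-D2, 340 nm excitation; Controls: biotin wells as high control, 0.6% DMSO wells as low control.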
NR2E3 ag-2: NR2E3 agonists in two-hybrid cells, primary screen, cell-based, luminescence, CHO-S, Gal4-NCOR/VP16-NR2E3. luciferase. inhibition of corepressor binding, % at 3.98 µM. 360,000 tested, 0.35% active;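 active = inhibition above the mean of all tested compounds plus 3 SD, cut at about 70% in these data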;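 note: 0% = DMSO with NR2E3 transfected cells and 100% = cells lacking NR2E3 construct; higher means lower luciferase signal from less NR2E3 corepressor binding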
Jurkat NFkB inh: inhibitors of induced NF-kB luciferase reporter, primary screen, TCR NF-kB activation inhibitor project, cell-based, luminescence, uHTS; Jurkat, PMA/ionomycin-induced NF-kB luciferase reporter; inhibition, % at 4 µM; 330,000 tested, 0.53% active; AID 435003, 2010; in the data active = inhibition above about 50%
FGF22 binding: binders of human FGF22 protein, primary screen, FGF22 synaptogenesis inhibitor project, biophysical, thermal shift, single point; Fibroblast growth factor 22 (Homo sapiens), Q9HCT0; recombinant FGF22 thermal shift, SYPRO orange fluorescence; percent of sucrose octasulfate shift, DMSO zero; activity (Tm shift, normalised), % at 9.99 µM; 340,000 tested, 1.5% active;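 active = mean Tm shift, scaled 0 neutral to 100 positive control, at about 1.3% or above, every replicate too, limit read from the data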
Target sequence (Q9HCT0 whole entry, looked up): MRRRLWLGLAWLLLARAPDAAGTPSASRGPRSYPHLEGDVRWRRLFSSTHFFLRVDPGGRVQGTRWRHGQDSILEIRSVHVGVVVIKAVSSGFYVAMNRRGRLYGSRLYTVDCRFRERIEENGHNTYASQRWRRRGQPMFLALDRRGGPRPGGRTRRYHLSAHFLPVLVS
697 NFkB inh: inhibitors of PMA/ionomycin-induced NF-kB reporter, 697 cells, primary screen, B-cell NF-kB inhibitor project, cell-based, luminescence, uHTS; 697 B-cell NF-kB luciferase reporter, 16 h; inhibition, % at 4 µM; 330,000 tested, 0.33% active; in the data active = inhibition above about 35%
Jurkat NFkB conf: PMA/ionomycin-induced NF-kB reporter inhibitors, Jurkat retest, confirmation, T-cell NF-kB inhibitor project, cell-based, luminescence, single concentration. shares compounds with Jurkat NFkB inh. Jurkat NF-kB luciferase, 16 h. inhibition, % at 4 µM. 2,700 tested, 27% active. AID 435020, 2010;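 active = inhibition reaching about 45% at 4 µM in either replicate, limit read from the data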;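 note: plate controls were PMA/ionomycin stimulated DMSO wells for no effect and unstimulated DMSO wells for full effect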
* = called active by the depositor; x = not tested or not shown; [ ] = dose if it differs, or a comment.

SMILES	miR122 inh	NR2E3 ag-1	NR2E3 ag-2	Jurkat NFkB inh	FGF22 binding	697 NFkB inh	Jurkat NFkB conf
C[C@@H]1CN([C@@H](C)CO)C(=O)c2cc(NC(=O)C3CC3)ccc2O[C@@H]1CN(C)Cc1ccccc1	11[16.7 µM]	x	x	x	0	x	x
COc1ccc(CN(C)C[C@@H]2Oc3ccc(NS(=O)(=O)c4ccc(C)cc4)cc3C(=O)N([C@H](C)CO)C[C@@H]2C)cc1	-4[16.7 µM]	x	x	x	0	x	x
COC(=O)Nc1ccc(S(=O)(=O)N2c3ccccc3CCC2C)cc1 (stereo not given)	46	-1	-76	53*	x	-85	38
CN(C)c1ccc(N=Nc2ccc(S(N)(=O)=O)cc2)cc1	-9	3	-132	-154	0	-156	-79
CCCCC(=O)NC(c1ccc(N(C)C)cc1)c1ccc2cccnc2c1O (stereo not given)	-23	7	4	54*	0	-23	77*
CCC(=O)Nc1cccc(-c2ccc(N3CCN(C)CC3)nn2)c1	8	2	-74	-110	x	-58	x
O=C(Nc1nc2ccccc2c(=O)s1)c1ccco1	x	3	10	64*	0	31	21
Cc1ccc(S(=O)(=O)N(C)C[C@H]2Oc3ccc(NC(=O)CCCCCC(=O)Nc4ccccc4N)cc3CC(=O)N([C@H](C)CO)C[C@@H]2C)cc1	-4[16.7 µM]	x	x	x	0	x	x
COCC(=O)NC[C@@H]1[C@H](c2ccccc2)[C@H](CO)N1C(=O)c1ccccc1	-8[16.7 µM]	x	x	x	0	x	x
Cc1cc(NC(=O)CSc2nc(C(C)(C)C)nc3ccccc23)no1	x	-1	-28	57*	0	-62	20
CCCNC(=O)Nc1ccc2c(c1)C(=O)N(C)C[C@H](OC)[C@@H](C)CN[C@@H](C)CO2	x	x	x	x	0	x	x
COc1cccc(CNC(=O)C[C@H]2C=C[C@H](NC(=O)C3CCOCC3)[C@@H](CO)O2)c1	x	x	x	x	0	x	x
CNC[C@@H]1Oc2cc(-c3ccc(OC)cc3)ccc2S(=O)(=O)N([C@@H](C)CO)C[C@H]1C	10[16.7 µM]	x	x	x	x	x	x
CSc1nc(Cl)c(Cc2ccc(OC(C)C)cc2)c(N(C)C)n1	x	-3	-6	11	0	-38	x
O=C(c1nnsc1S(=O)c1ccc(Cl)cc1)N1CCOCC1 (stereo not given)	-10	x	-9	70*	0	-36	24
COc1ccc(/C=N/NC(=O)CN(c2ccc(OC)cc2)S(=O)(=O)c2ccccc2)cc1	x	-1	-7	-15	0	-10	x
COc1cccc(S(=O)(=O)N[C@@H]2CC[C@@H](CC(=O)NC3CCC3)O[C@H]2CO)c1	x	x	x	x	0	x	x
COc1cc(/C=C(/C#N)c2nc3ccccc3[nH]2)ccc1OCC(=O)Nc1ccccc1C	6	-4	-19	53*	0	13	19
Cc1ccc2c(c1)N(C(=O)CSc1nncn1C)C(C)(C)c1ssc(=S)c1-2	2	0	-12	53*	x	-1	-31
COc1ccccc1S(=O)(=O)N[C@@H]1CC[C@H](CCNC(=O)C2CC2)O[C@@H]1CO	x	x	x	x	0	x	x
CCOC(=O)Nc1nc(-c2ccccc2)c(C(=O)c2ccccc2)s1	x	4	7	51*	x	-7	50*
Cc1cc(N2CCCCC2)nc(NCc2ccccc2)n1	3	-2	45	68*	x	-19	17
C[C@@H]1CCCCO[C@@H](CN(C)C(=O)Cc2ccccc2)[C@@H](C)CN([C@H](C)CO)C(=O)c2cc(NC(=O)NC3CCCCC3)ccc2O1	0[16.7 µM]	x	x	x	0	x	x
CNc1ccc(/C=C(\C#N)c2ccccn2)cc1[N+](=O)[O-]	-3	-1	-78	-195	0	-59	-50
COc1cc(OC)c(C2=NOC(C(=O)NCc3cccs3)C2)cc1Cl (stereo not given)	x	2	-81	54*	0	-16	22
SMILES	miR122 inh	NR2E3 ag-1	NR2E3 ag-2	Jurkat NFkB inh	FGF22 binding	697 NFkB inh	Jurkat NFkB conf
c1ccc(OCCSc2nnnn2-c2ccccc2)cc1	x	0	-130	-126	x	-178	x
C[C@H]1CN([C@@H](C)CO)S(=O)(=O)c2ccc(C3=CCCC3)cc2O[C@@H]1CN(C)Cc1ccncc1	1[16.7 µM]	x	x	x	0	x	x
Cc1ccc(-c2cnc3c(c2)C(=O)N([C@@H](C)CO)C[C@@H](C)[C@H](CN(C)C(=O)c2cccnc2)O3)cc1	-7[16.7 µM]	x	x	x	0	x	x
COc1cc(CNCCCN2CCOCC2)cc(Cl)c1OCC(=O)NC(C)(C)C	x	-3	9	-22	0	4	x
O=C(O)c1ccc2c(c1)CCC2	-5	5	-11	5	0	21	x
CC1=C(C(=O)Nc2cccc(F)c2)C(c2ccsc2)C2=C(CC(C)(C)CC2=O)N1 (stereo not given)	x	0	-25	50*	0	-33	7
Cc1cccc(-c2nc(=S)c3c(o2)CCCC3)c1	7	2	-83	-166	x	-138	-80
COc1ccc(CN(C)C(=O)c2ccc(OCC(=O)Nc3cccc(C(F)(F)F)c3)c(OC)c2)c(OC)c1	x	-2	17	34	0	-28	x
Clc1ccc2nc3c4ccccc4cnn3c2c1	x	4	-124	-160	43*	-174	-121
Cc1ccc2c(Cl)c(C(=O)NCC3CCCO3)sc2c1 (stereo not given)	-9	3	-114	-159	x	-125	-46
COc1ccc(N2CCc3c(C)nc4c(OC)cc(OC)cc4c32)cc1	x	-2	-13	51*	0	-24	10
CSc1nc(C)cc(OCC(=O)N/N=C/c2ccccc2O)n1	x	-5	-21	52*	x	-52	18
COc1ccc(NC(=O)Nc2ccc3c(c2)C(=O)N([C@H](C)CO)C[C@H](C)[C@H](CN(C)C(=O)Nc2cccc4ccccc24)OCCCC[C@H](C)O3)cc1	4[16.7 µM]	x	x	x	0	x	x
COc1ccc(S(=O)(=O)N(C)C[C@H]2OCCCC[C@H](C)Oc3ccc(NC(=O)CCC(F)(F)F)cc3C(=O)N([C@@H](C)CO)C[C@H]2C)cc1	0[16.7 µM]	x	x	x	-1	x	x
CCNC(=O)C[C@H]1CC[C@H]2[C@@H](COc3ccc(NC(=O)C4CCCCC4)cc3C(=O)N2C)O1	-17[16.7 µM]	x	x	x	-1	x	x
O=C(CCN1C(=O)/C(=C/c2ccc(Cl)cc2)SC1=S)Nc1cccc(C(=O)O)c1	2	-1	-21	23	0	13	x
